# Experimental data pooled from the literature.
# Each line is one published result; the experiments were not run side by side.
SMILES,system,setting,endpoint,value
C[C@H]1Oc2cc(cnc2N)-c2c(nn(C)c2C#N)CN(C)C(=O)c2ccc(F)cc21,"male Sprague-Dawley rat, plasma","oral, 5 mg/kg, single dose",AUC(0-inf),1870 ng·h/mL
Cc1c(S(=O)(=O)N2CCn3nccc3C2)cc(C(=O)NCc2c(F)ccnc2N2CCCC2)n1C,PAMPA,,Papp,16.8 ×10⁻⁶ cm/s
C=C(CC(=O)OCc1oc(=O)oc1C)C(=O)O,PAMPA,"10 µM, 4 h",Papp,~15 ×10⁻⁶ cm/s
CCOCC(=O)N1CCC[C@H](C(=O)NCc2nc(-c3ccc(C)nc3)cs2)C1,"male Sprague-Dawley rat, plasma","oral, 3 mg/kg",AUC,32 µM·h
CN(C)C(=O)c1cc2cnc(Nc3ccc(N4CCNCC4)cn3)nc2n1C1CCCC1,"male Sprague-Dawley rat, plasma","intraperitoneal, 100 mg/kg",AUC,12200 ng·h/mL
CCOCC(=O)N1CCC[C@H](C(=O)NCc2nc(-c3ccc(C#N)nc3)cs2)C1,"male Sprague-Dawley rat, plasma","oral, 3 mg/kg",AUC,21 µM·h
C=C(CC(=O)OCOC(=O)OC(C)C)C(=O)OCOC(=O)OC(C)C,PAMPA,"10 µM, 4 h, pH 7.4",Papp,> 10 ×10⁻⁶ cm/s
NCCOCC(=O)N1CCC[C@H](C(=O)NCc2nc(-c3ccc(C(F)(F)F)cc3)cs2)C1,"male Sprague-Dawley rat, plasma","oral, 3 mg/kg",AUC,0.071 µM·h
COc1nc(-c2cccc(-c3ccccc3)c2C)ccc1CNCCNC(=O)CCCCCCCCCCC(=O)N1CCN(CCNC(=O)c2cc3c(=O)n4cccc(C)c4nc3n(CCc3cccs3)c2=N)CC1,"male Sprague-Dawley rat, plasma","intraperitoneal, 4 mg/kg",AUC(0-t),2440 ng·h/mL
